Reference: publication PMC3302728 (Nature Communications, 2011)
pEC50: −log10 of the molar value.

Key:
[1] = molecular target: GluN2D ligand-binding domain (Rattus norvegicus, UniProt Q62645, DEL565-685); assay: X-ray crystallography; conditions: co-crystal with 10 mM ligand; D1-D2 cleft
[2] = molecular target: GluN1/GluN2D NMDA receptor (Rattus norvegicus, UniProt P35439+Q62645); assay: EC50 of agonist response; type: cell-based
Procedure, shortened: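 Xenopus laevis oocytes injected with 5-10 ng cRNA (GluN1:GluN2 ratio 1:2), stored at 15°C, recorded 2-4 days later at 23°C. Two-electrode voltage clamp at -30 to -60 mV in pH 7.4 HEPES bath with Ba2+ and 30 μM glycine. Concentration-response curves fitted per oocyte with a Hill equation to give EC50 and Hill coefficient.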

Chain of GluN2D ligand-binding domain (Q62645 424-564, stated change not applied): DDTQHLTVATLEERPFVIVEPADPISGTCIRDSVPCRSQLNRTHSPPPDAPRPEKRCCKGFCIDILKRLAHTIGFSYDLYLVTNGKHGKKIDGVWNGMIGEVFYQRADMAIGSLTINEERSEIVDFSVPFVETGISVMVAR
Chain of GluN2D ligand-binding domain (Q62645 686-827, stated change not applied): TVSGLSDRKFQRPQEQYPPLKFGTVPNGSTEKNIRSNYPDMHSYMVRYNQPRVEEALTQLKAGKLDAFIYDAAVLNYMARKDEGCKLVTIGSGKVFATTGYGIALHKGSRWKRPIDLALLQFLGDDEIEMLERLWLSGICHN
Chain of GluN1/GluN2D NMDA receptor (Q62645 28-1323, other chains not shown): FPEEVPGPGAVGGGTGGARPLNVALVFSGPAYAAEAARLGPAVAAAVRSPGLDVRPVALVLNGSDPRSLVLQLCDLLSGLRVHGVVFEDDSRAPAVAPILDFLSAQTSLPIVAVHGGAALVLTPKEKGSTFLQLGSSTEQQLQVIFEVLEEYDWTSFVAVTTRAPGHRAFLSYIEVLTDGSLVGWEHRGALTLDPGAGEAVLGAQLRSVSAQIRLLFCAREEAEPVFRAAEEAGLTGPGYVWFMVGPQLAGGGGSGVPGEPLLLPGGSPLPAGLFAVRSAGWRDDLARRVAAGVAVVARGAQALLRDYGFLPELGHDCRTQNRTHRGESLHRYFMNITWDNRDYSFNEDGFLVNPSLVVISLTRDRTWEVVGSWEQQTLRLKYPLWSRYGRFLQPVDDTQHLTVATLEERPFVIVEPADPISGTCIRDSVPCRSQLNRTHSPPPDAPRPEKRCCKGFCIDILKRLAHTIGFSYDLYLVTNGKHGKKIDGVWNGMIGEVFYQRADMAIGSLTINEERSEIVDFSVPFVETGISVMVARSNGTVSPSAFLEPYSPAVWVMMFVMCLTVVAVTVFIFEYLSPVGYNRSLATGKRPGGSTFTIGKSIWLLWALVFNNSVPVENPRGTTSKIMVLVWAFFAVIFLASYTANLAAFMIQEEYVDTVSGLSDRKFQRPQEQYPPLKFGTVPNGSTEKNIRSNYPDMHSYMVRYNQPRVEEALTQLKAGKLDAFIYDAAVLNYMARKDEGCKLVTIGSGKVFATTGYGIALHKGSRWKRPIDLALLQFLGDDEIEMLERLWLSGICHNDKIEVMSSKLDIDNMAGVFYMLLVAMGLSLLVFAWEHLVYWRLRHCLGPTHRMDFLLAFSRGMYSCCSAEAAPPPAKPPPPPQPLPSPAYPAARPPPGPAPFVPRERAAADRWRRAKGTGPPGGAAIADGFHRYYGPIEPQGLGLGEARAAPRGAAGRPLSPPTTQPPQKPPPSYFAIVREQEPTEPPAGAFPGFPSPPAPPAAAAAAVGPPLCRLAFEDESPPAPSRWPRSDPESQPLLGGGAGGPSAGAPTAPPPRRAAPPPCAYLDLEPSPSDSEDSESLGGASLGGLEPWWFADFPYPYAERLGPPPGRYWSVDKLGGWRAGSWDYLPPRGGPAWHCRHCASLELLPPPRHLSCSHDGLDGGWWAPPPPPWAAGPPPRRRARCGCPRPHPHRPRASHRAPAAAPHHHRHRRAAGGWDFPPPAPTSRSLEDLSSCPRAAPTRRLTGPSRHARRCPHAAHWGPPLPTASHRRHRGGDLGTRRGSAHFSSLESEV

## N[C@@H](CCC(=O)O)C(=O)O [L-glutamate]
[1]
  X-ray crystallography: GluN2D ligand-binding domain structures in complex with D- and L-glutamate, L-aspartate, and NMDA

## N[C@@H](CC(=O)O)C(=O)O [L-aspartate]
[2]
  pEC50: 5.30
[1]
  X-ray crystallography: GluN2D ligand-binding domain structures in complex with D- and L-glutamate, L-aspartate, and NMDA

## N[C@H](CCC(=O)O)C(=O)O [D-glutamate]
[1]
  X-ray crystallography: GluN2D ligand-binding domain structures in complex with D- and L-glutamate, L-aspartate, and NMDA
